Measurements: ChEMBL document CHEMBL1150059, “Antifungal activity of meridine, a natural product from the marine sponge Corticium sp” (J Nat Prod, 1992)
Values after ≈ are worked out from the molar mass of the structure shown. Active and inactive are the calls of the source. No cut-off for these calls is given here.

Legend:
Candida albicans [1] = assay: Antifungal activity against Candida albicans 44506 in Sabouraud dextrose broth after 18 to 24 hrs by twofold broth dilution method; assay type: functional
Outline: (§1)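 Inoculum 10^3 cells/ml, incubated 18–24 h at 37°. MIC read visually as the lowest concentration with complete growth inhibition. Average of triplicates.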

Candida albicans [2] = assay: Antifungal activity against Candida albicans 44506 in RPMI-1640 medium after 18 to 24 hrs by twofold broth dilution method; assay type: functional
Outline: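 Twofold broth microdilution in RPMI-1640 (pH 7.2, unbuffered), inoculum 10^3 cells/ml. Incubated 18–24 h at 37° under 5% CO2. MIC read visually as the lowest concentration giving complete growth inhibition. Average of triplicates.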

Candida albicans [3] = assay: Antifungal activity against Candida albicans 44506 assessed as inhibition of U-14C-adenine incorporation into TCA precipitable material after 1 hr; assay type: functional, organism-based; conditions: Candida albicans, 44506, 1 h
Outline: (§2)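 Candida grown overnight in YNBG to mid-log phase, washed with saline, and resuspended in YNB lacking the precursor under study. Compound preincubated 30 min at 37°. 14C-labelled acetate, adenine, glucose or leucine (per line) then added, with incorporation followed 60 min (linear). Stopped with ice-cold TCA, 5% final. IC50 is the concentration giving 50% inhibition versus control.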

Candida albicans [4] = assay: Antifungal activity against Candida albicans 44506 assessed as inhibition of U-14C-leucine incorporation into TCA precipitable material after 1 hr; assay type: functional, organism-based; conditions: Candida albicans, 44506, 1 h; outline: as §2
Candida albicans [5] = assay: Antifungal activity against Candida albicans 44506 assessed as inhibition of U-14C-glucose incorporation into TCA precipitable material after 1 hr; assay type: functional, organism-based; conditions: Candida albicans, 44506, 1 h; outline: as §2
Candida albicans [6] = assay: Antifungal activity against Candida albicans 44506 assessed as inhibition of U-14C-acetate incorporation into TCA precipitable material after 1 hr; assay type: functional, organism-based; conditions: Candida albicans, 44506, 1 h; outline: as §2
Escherichia coli = assay: Antibacterial activity against Escherichia coli HBOI 001 after 18 to 24 hrs by twofold broth dilution method; assay type: functional, organism-based
Outline: (§3)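 Twofold serial dilutions in Mueller-Hinton broth supplemented with Mg2+ and Ca2+. Inoculum 10^3 cells/ml, with cell density counted by hemocytometer. Incubated 18–24 h at 37°. MIC is the lowest concentration giving complete visual inhibition of growth. Triplicate determinations, reported as the average.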

Pseudomonas aeruginosa = assay: Antibacterial activity against Pseudomonas aeruginosa 27853 after 18 to 24 hrs by twofold broth dilution method; assay type: functional, organism-based; outline: as §3
Bacillus subtilis = assay: Antibacterial activity against Bacillus subtilis 6633 after 18 to 24 hrs by twofold broth dilution method; assay type: functional; outline: as §3
Candida albicans [7] = assay: Antifungal activity against Candida albicans 44506 in Sabouraud dextrose broth after 24 to 48 hrs; assay type: functional
Outline: (§4)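 MFC taken from the broth MIC plates: wells resuspended, and 1 µl streaked onto Sabouraud dextrose agar (Candida) or Emmon's SDA (Cryptococcus). Scored after 24–48 h at 37°. MFC is the lowest concentration killing 99% of the inoculum. Average of triplicates.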

Candida albicans [8] = assay: Antifungal activity against Candida albicans 44506 in YNBG medium after 18 to 24 hrs by twofold broth dilution method; assay type: functional; outline: as §1
Candida albicans [9] = assay: Antifungal activity against Candida albicans 44506 in RPMI-1640 medium after 24 to 48 hrs; assay type: functional; outline: as §4
Cryptococcus neoformans [10] = assay: Antifungal activity against Cryptococcus neoformans 32045 after 48 hrs by twofold broth dilution method; assay type: functional; conditions: Cryptococcus neoformans, 32045, 48 h
Outline: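 Broth microdilution with twofold compound dilutions and an inoculum of 10^3 cells/ml. Incubated 48 h at 37°. MIC is the visually read lowest concentration completely inhibiting growth. Triplicate average.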

Cryptococcus neoformans [11] = assay: Antifungal activity against Cryptococcus neoformans 32045 after 24 to 48 hrs; assay type: functional; outline: as §4
[12] = test system: Trichophyton mentagrophytes; assay: Antifungal activity against Trichophyton mentagrophytes 9533 after 18 to 24 hrs by twofold broth dilution method; assay type: functional
Epidermophyton floccosum = assay: Antifungal activity against Epidermophyton floccosum 25066 after 18 to 24 hrs by twofold broth dilution method; assay type: functional
Nannizzia gypsea = assay: Antifungal activity against Microsporum gypseum 42960 after 18 to 24 hrs by twofold broth dilution method; assay type: functional
Trichosporon beigelii = assay: Antifungal activity against Trichosporon beigelii 28592 after 18 to 24 hrs by twofold broth dilution method; assay type: functional
Sporothrix schenckii = assay: Antifungal activity against Sporothrix schenckii 14284 after 18 to 24 hrs by twofold broth dilution method; assay type: functional
[13] = test system: Scopulariopsis brevicaulis; assay: Antifungal activity against Scopulariopsis brevicaulis 36840 after 18 to 24 hrs by twofold broth dilution method; assay type: functional
Candida albicans [14] = assay: Antifungal activity against Candida albicans 44506 in RPMI-1640 medium after 7 days in pH 4 buffer by agar dilution method; assay type: functional; conditions: Candida albicans, 44506, 168 h
Candida albicans [15] = assay: Antifungal activity against Candida albicans 44506 in RPMI-1640 medium after 7 days in pH 5 buffer by agar dilution method; assay type: functional; conditions: Candida albicans, 44506, 168 h
Candida albicans [16] = assay: Antifungal activity against Candida albicans 44506 in RPMI-1640 medium after 7 days in pH 6 buffer by agar dilution method; assay type: functional; conditions: Candida albicans, 44506, 168 h
Candida albicans [17] = assay: Antifungal activity against Candida albicans 44506 in RPMI-1640 medium after 7 days in pH 7 buffer by agar dilution method; assay type: functional; conditions: Candida albicans, 44506, 168 h
Candida albicans [18] = assay: Antifungal activity against Candida albicans 44506 in RPMI-1640 medium after 7 days in pH 8 buffer by agar dilution method; assay type: functional; conditions: Candida albicans, 44506, 168 h
Candida albicans [19] = assay: Antifungal activity against Candida albicans 44506 in RPMI-1640 medium of pH 7.2 after 7 days by agar dilution method; assay type: functional; conditions: Candida albicans, 44506, 168 h
Candida albicans [20] = assay: Antifungal activity against Candida albicans 44506 in YNBG medium after 7 days in pH 4 buffer by agar dilution method; assay type: functional; conditions: Candida albicans, 44506, 168 h
Candida albicans [21] = assay: Antifungal activity against Candida albicans 44506 in YNBG medium after 7 days in pH 5 buffer by agar dilution method; assay type: functional; conditions: Candida albicans, 44506, 168 h
Candida albicans [22] = assay: Antifungal activity against Candida albicans 44506 in YNBG medium after 7 days in pH 6 buffer by agar dilution method; assay type: functional; conditions: Candida albicans, 44506, 168 h
Candida albicans [23] = assay: Antifungal activity against Candida albicans 44506 in YNBG medium after 7 days in pH 7 buffer by agar dilution method; assay type: functional; conditions: Candida albicans, 44506, 168 h
Candida albicans [24] = assay: Antifungal activity against Candida albicans 44506 in YNBG medium after 7 days in pH 8 buffer by agar dilution method; assay type: functional; conditions: Candida albicans, 44506, 168 h
Candida albicans [25] = assay: Antifungal activity against Candida albicans 44506 in YNBG medium of pH 5.4 after 7 days by agar dilution method; assay type: functional; conditions: Candida albicans, 44506, 168 h

With `Clc1ccc(COC(Cn2ccnc2)c2ccc(Cl)cc2Cl)c(Cl)c1` (centres undefined) [MICONAZOLE] as the compound, how does the MIC (Candida albicans [1]) read?
The MIC was 25 µg/mL (≈ 60.1 µM).

And the MIC (Candida albicans [2])?
Its MIC is 0.03 µg/mL (≈ 0.0721 µM).

Which MIC (Candida albicans [1]) does the source give for `CC(=O)N1CCN(c2ccc(OCC3COC(Cn4ccnc4)(c4ccc(Cl)cc4Cl)O3)cc2)CC1` (centres undefined) [KETOCONAZOLE] here?
The MIC was 0.062 µg/mL (≈ 0.117 µM).

What about the MIC (Candida albicans [2]) of the same compound?
Its MIC is 0.008 µg/mL (≈ 0.0151 µM).

`CN(CC[C@H](N)CC(=O)N[C@H]1C=C[C@H](n2ccc(N)nc2=O)O[C@@H]1C(=O)O)C(=N)N` [BLASTICIDIN_S] was tested. Which IC50 (Candida albicans [3]) did it give?
Its IC50 is > 100 µg/mL.

And the IC50 (Candida albicans [4])?
Its IC50 is 6 µg/mL (≈ 14.2 µM).

And the IC50 (Candida albicans [5])?
Its IC50 is > 100 µg/mL.

What about the IC50 (Candida albicans [6]) of the same compound?
The IC50 was > 100 µg/mL.

What does the source list for `Nc1nc(=O)[nH]cc1F` [FLUCYTOSINE]?
IC50 (Candida albicans [3]): 6 µg/mL (≈ 46.5 µM); IC50 (Candida albicans [4]): > 100 µg/mL; IC50 (Candida albicans [5]): > 100 µg/mL; IC50 (Candida albicans [6]): > 100 µg/mL

What does the source list for `O=C1c2nccc(O)c2-c2nc3ccccc3c3ccnc1c23` [MERIDINE]?
Activity (Escherichia coli): inactive; Activity (Pseudomonas aeruginosa): inactive; MIC (Bacillus subtilis): 3.1 µg/mL (≈ 10.4 µM); MIC (Candida albicans [1]): 3.1 µg/mL (≈ 10.4 µM); MFC (Candida albicans [7]): 3.1 µg/mL (≈ 10.4 µM); MIC (Candida albicans [8]): 2.5 µg/mL (≈ 8.35 µM); MIC (Candida albicans [2]): 0.2 µg/mL (≈ 0.668 µM); MFC (Candida albicans [9]): 0.2 µg/mL (≈ 0.668 µM); MIC (Cryptococcus neoformans [10]): 0.8 µg/mL (≈ 2.67 µM); MFC (Cryptococcus neoformans [11]): 6.2 µg/mL (≈ 20.7 µM); MIC [12]: 6.2 µg/mL (≈ 20.7 µM); MIC (Epidermophyton floccosum): 1.6 µg/mL (≈ 5.35 µM); MIC (Nannizzia gypsea): 25 µg/mL (≈ 83.5 µM); MIC (Trichosporon beigelii): > 25 µg/mL; MIC (Sporothrix schenckii): > 25 µg/mL; MIC [13]: > 25 µg/mL; MIC (Candida albicans [14]): 0.62 µg/mL (≈ 2.07 µM); MIC (Candida albicans [15]): 0.62 µg/mL (≈ 2.07 µM); MIC (Candida albicans [16]): 0.31 µg/mL (≈ 1.04 µM); MIC (Candida albicans [17]): 0.31 µg/mL (≈ 1.04 µM); MIC (Candida albicans [18]): 0.31 µg/mL (≈ 1.04 µM); MIC (Candida albicans [19]): 0.31 µg/mL (≈ 1.04 µM); MIC (Candida albicans [20]): 2.5 µg/mL (≈ 8.35 µM); MIC (Candida albicans [21]): 2.5 µg/mL (≈ 8.35 µM); MIC (Candida albicans [22]): 1.2 µg/mL (≈ 4.01 µM); MIC (Candida albicans [23]): 1.2 µg/mL (≈ 4.01 µM); MIC (Candida albicans [24]): 1.2 µg/mL (≈ 4.01 µM); MIC (Candida albicans [25]): 2.5 µg/mL (≈ 8.35 µM); IC50 (Candida albicans [3]): 1 µg/mL (≈ 3.34 µM); IC50 (Candida albicans [4]): 50 µg/mL (≈ 167 µM); IC50 (Candida albicans [5]): > 100 µg/mL; IC50 (Candida albicans [6]): > 100 µg/mL
